Results gathered from unrelated publications.
Lines come from different studies, so protocols differ.

With `C[C@H]1Oc2cc(cnc2N)-c2c(nn(C)c2C#N)CN(C)C(=O)c2ccc(F)cc21` the AUC(0-t) was 1780 ng·h/mL (male Sprague-Dawley rat, plasma; oral, 5 mg/kg, single dose).
`C=C(CC(=O)OCOC(=O)OC(C)C)C(=O)O` gave a Papp of less than 1 ×10⁻⁶ cm/s (PAMPA; 10 µM, 4 h, pH 7.4).
The half-life of `COc1cccc2c(N3CCC(CCP(=O)(O)O)CC3)ncnc12` is reported as 6.6 h (EMT6; female BALB/c, tumour; subcutaneous, 50 mg/kg, tumour-bearing).
For `COCC(=O)N1CCC[C@H](C(=O)NCc2nc(-c3ccc(C#N)cc3)cs2)C1`, the AUC was 120 µM·h (male Sprague-Dawley rat, plasma; oral, 3 mg/kg).
With `O=c1[nH]cc(F)c(=O)[nH]1` the viability was 31.9% (PC-9; cell growth or viability, CCK-8; 50 µM).
`CN(Cc1cn(Cc2ccc(-c3nc4cc(-c5ccccc5)ccn4c3Nc3ccc(C(=O)O)cc3)cc2)nn1)c1cccc2c1C(=O)N(C1CCC(=O)NC1=O)C2=O` (stereo not drawn) has a CC50 of 190 µM (HCT-116; cell growth or viability; 72 h).
With `COc1nc(-c2cccc(-c3ccccc3)c2C)ccc1CNCCNC(=O)CCCCCCCCCCC(=O)N1CCN(CCNC(=O)c2cc3c(=O)n4cccc(C)c4nc3n(CCc3cccs3)c2=N)CC1` the AUC(0-inf) was 2450 ng·h/mL (male Sprague-Dawley rat, plasma; intraperitoneal, 4 mg/kg).
`O=C1CCC(N2C(=O)c3cccc(NCc4cn(Cc5ccc(-c6nc7cc(-c8ccccc8)ccn7c6Nc6ccc(C(=O)O)cc6)cc5)nn4)c3C2=O)C(=O)N1` (stereo not drawn) has a CC50 of 193 µM (HCT-116; cell growth or viability; 72 h).
`COCC(=O)N1CCC[C@H](C(=O)NCc2nc(-c3ccccc3)cs2)C1` gave an AUC of 110 µM·h (male Sprague-Dawley rat, plasma; oral, 3 mg/kg).
